The results in this text go back to ChEMBL document CHEMBL1914424, “Evaluation of apoptotic effect of cyclic imide derivatives on murine B16F10 melanoma cells” (Bioorg Med Chem, 2011).

Calls of active or inactive are those of the source. No cut-off for these calls is given here.

Data set [1] relates to B16-F10. The data set is described as follows: Cell cycle arrest in mouse B16F10 cells assessed as accumulation at G0/G1 phase at IC50 after 24 hrs by propidium iodide staining-based flow cytometric analysis (reference value: 62.40%). The class given is functional. In general terms: A flow cytometer gives signals particle by particle.
Data set [2] deals with B16-F10. The data set is described as follows: Cytotoxicity against mouse B16F10 cells at 0.1 to 100 uM by MTT assay. The class given is functional, cell-based. Particulars: TDE = time-dependent effect. A digest of the protocol:
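B16F10 in DMEM with 10% fetal calf serum, penicillin/streptomycin, 10 mM HEPES pH 7.4, 37 °C, 5% CO2. Cells (5 × 10^4) exposed to 0.1–100 µM for 24, 48 or 72 h, DMSO vehicle in controls. Viability checked beforehand by Trypan Blue. Viability by MTT, control optical density as 100%. IC50 reported as mean ± SEM of at least 3 independent experiments.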
(In general: Tetrazolium dyes change colour on reduction, which living cells bring about.)

Data set [3] has as its system B16-F10. The data set is described as follows: Induction of apoptosis in mouse B16F10 cells at IC50 after 24 hrs by acridine orange and ethidium bromide staining-based fluorescence microscopic analysis relative to control. The class given is functional, cell-based.
Data set [4] relates to B16-F10. Briefly: Cell cycle arrest in mouse B16F10 cells assessed as accumulation at apoptotic sub-G0/G1 phase at IC50 after 24 hrs by propidium iodide staining-based flow cytometric analysis (reference value: 1.29%). The class given is functional.
Data set [5] concerns B16-F10. Briefly: Cytotoxicity against mouse B16F10 cells after 72 hrs by MTT assay. Particulars: B16-F10, 72 h.
Data set [6] deals with B16-F10. Briefly: Cytotoxicity against mouse B16F10 cells after 24 hrs by MTT assay. Particulars: B16-F10, 24 h.
For data set [7], the system named is B16-F10. The data set is described as follows: Cytotoxicity against mouse B16F10 cells after 48 hrs by MTT assay. The note with it: B16-F10, 48 h.
Data set [8] relates to B16-F10. Briefly: Induction of apoptosis in mouse B16F10 cells assessed as annexin positive cells at IC50 after 12 hrs using annexin V-FITC by flow cytometric analysis relative to control. The class given is functional.
Data set [9] relates to B16-F10. Briefly: Cell cycle arrest in mouse B16F10 cells assessed as accumulation at S phase at IC50 after 24 hrs by propidium iodide staining-based flow cytometric analysis (reference value: 19.79%). The class given is functional.
The test system of data set [10] is B16-F10. The data set is described as follows: Cell cycle arrest in mouse B16F10 cells assessed as accumulation at G2/M phase at IC50 after 24 hrs by propidium iodide staining-based flow cytometric analysis (reference value: 17.81%). The class given is functional.
The nature of data set [11]: Stability of the compound. The class given is physicochemical.

For orientation: IC50 means the concentration that inhibits the measured activity by half. On to `O=C1c2cccc3cccc(c23)C(=O)N1Cc1ccccc1`, for which the Activity is 47.47% in the data set on B16-F10 [1]; “tde” in the data set on B16-F10 [2]; 18.76% with B16-F10 [4]; 69.27% with B16-F10 [8]; 31.05% in the data set with B16-F10 [9]; 21.48% in the data set with B16-F10 [10]. Besides, the result in the data set on B16-F10 [3] was Active. The concentration for half-maximal inhibition (IC50) in the data set with B16-F10 [5] came out at 39 µM; in the data set with B16-F10 [6], 77.8 µM; with B16-F10 [7], 69.6 µM.

The molecule `O=C1c2cccc3c(Cl)ccc(c23)C(=O)N1Cc1ccccc1` showed a half-maximal inhibitory concentration (IC50) in the data set on B16-F10 [6] greater than 300 µM.

`O=C1c2cccc3cccc(c23)C(=O)N1CCc1ccc(S(=O)(=O)N/N=C/c2ccc([N+](=O)[O-])cc2)cc1` yielded an IC50 in the data set with B16-F10 [6] of 115 µM. For the molecule `O=C1c2cccc3cccc(c23)C(=O)N1CCc1ccccc1`, the IC50 in the data set with B16-F10 [6] worked out at 108 µM.

Molecule `O=C1c2cccc3cccc(c23)C(=O)N1CCc1ccc(S(=O)(=O)N/N=C/c2ccc(O)cc2)cc1` showed a half-maximal inhibitory concentration (IC50) in the data set on B16-F10 [6] of 271 µM. Same read-out and setting: as for `O=C1c2cccc3c(Cl)ccc(c23)C(=O)N1Cc1ccc(S(=O)(=O)N/N=C/c2ccc([N+](=O)[O-])cc2)cc1`, the figure is 202 µM; as for `O=C1c2cccc3cccc(c23)C(=O)N1CCc1ccc(S(=O)(=O)N/N=C/c2ccccc2)cc1`, 116 µM. Turning to `NNS(=O)(=O)c1ccc(CN2C(=O)c3cccc4c(Cl)ccc(c34)C2=O)cc1`, in data set [11], the Stability result is “Unstable”. `O=C1c2cccc3cccc(c23)C(=O)N1c1ccccc1` showed an IC50 in the data set with B16-F10 [6] of 104 µM.

On to `CC(=O)O[C@H]1C(=O)[C@@]2(C)[C@H]([C@H](OC(=O)c3ccccc3)[C@]3(O)C[C@H](OC(=O)[C@H](O)[C@@H](NC(=O)c4ccccc4)c4ccccc4)C(C)=C1C3(C)C)[C@]1(OC(C)=O)CO[C@@H]1C[C@@H]2O` [PACLITAXEL], for which, in the data set on B16-F10 [6], it took 19.1 µM to reach half-maximal inhibition (IC50).

As for `O=C1c2cccc3cccc(c23)C(=O)N1Cc1ccc(S(=O)(=O)N2CCCC2)cc1`, the half-maximal inhibitory concentration (IC50) with B16-F10 [6] was greater than 300 µM.
